Series [1] in a line: Clearance in CD-1 mouse cryopreserved hepatocytes incubated for 10 mins under shaking condition by LC-MS/MS analysis. Format: ADME, cell-based, Hepatocyte. The settings on record: read-out: CLH.
Series [2] in a line: Metabolic stability in cynomolgus monkey liver microsomes assessed as parent compound remaining at 10 uM preincubated for 10 mins in water bath followed by NADPH addition and measured after 60 mins by LC-MS/MS analysis. Format: ADME, Macaca fascicularis, Microsome. The settings on record: read-out: Stability. Background: Liver microsomes are a subcellular fraction often used to study metabolism.

For series [3], the system named is Mus musculus. The series can be described thus: In vivo inhibition of PI3K in BALB/c nude mouse xenografted with PI3KCA mutant human BT474 cells assessed as reduction in AKT phosphorylation at 15 to 40 mg/kg, po administered once daily by Western blot analysis. Format: functional, organism-based. The settings on record: BT-474, TDE = time-dependent effect. In a few lines:
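Mice bearing BT-474 subcutaneous xenografts were dosed orally in vehicle 0.5% MC + 0.2% Tween 80. Tumor Akt phosphorylation was assessed for time and dose dependence.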
(In general: In xenograft studies the graft and the host belong to different species.)

Series [4] addresses Phosphatidylinositol 4,5-bisphosphate 3-kinase catalytic subunit alpha isoform (Homo sapiens, UniProt P42336). The series can be described thus: Inhibition of PI3Kalpha in human BT474 cells expressing P3KCA mutant assessed as reduction in AKT phosphorylation at residue S473 incubated for 2 hrs followed by insulin addition by ELISA. Format: cell-based. The settings on record: bt-474. In a few lines: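 Akt phosphorylation was measured in the PIK3CA mutant human breast ductal carcinoma BT-474 cell line, used as a PI3Kα-sensitive cellular readout. IC50 determined.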
(In general: In an ELISA, binding on a coated surface is turned into a signal by an enzyme label.)

Series [5] is described as follows: Half life in BALB/c mouse at 1 mg/kg, iv by HPLC analysis. The settings on record: in vivo.
Series [6] in a line: Cmax in BALB/c mouse at 10 mg/kg, po by HPLC analysis. The settings on record: in vivo. Format: ADME, organism-based. Also noted: dose 10 mg/kg, route oral.
Series [7] can be described thus: Inhibition of PI3K in human MCF7 cells assessed as reduction in AKT phosphorylation at residue S473 incubated for 2 hrs followed by insulin addition by ELISA. Format: cell-based. The settings on record: MCF7, 2 h.
Series [8] in a line: Clearance in Beagle dog cryopreserved hepatocytes incubated for 10 mins under shaking condition by LC-MS/MS analysis. Format: ADME, cell-based, Canis lupus familiaris, Hepatocyte. The settings on record: read-out: CLH.
The nature of series [9]: Protein binding in human plasma measured after 4 hrs by LC-MS/MS analysis. Format: ADME, cell-free. The settings on record: read-out: PPB (converted).
The nature of series [10]: Clearance in Sprague-Dawley rat at 1 mg/kg, iv by HPLC analysis. Format: ADME, organism-based. The settings on record: in vivo.
Series [11] in a line: Volume of distribution in Sprague-Dawley rat at 1 mg/kg, iv by HPLC analysis. Conditions: in vivo. Format: ADME, organism-based.
Series [12] in a line: Half life in Sprague-Dawley rat at 1 mg/kg, iv by HPLC analysis. Format: ADME, organism-based. Conditions: in vivo.

Sequence of Phosphatidylinositol 4,5-bisphosphate 3-kinase catalytic subunit alpha isoform (P42336 whole entry, looked up, canonical isoform): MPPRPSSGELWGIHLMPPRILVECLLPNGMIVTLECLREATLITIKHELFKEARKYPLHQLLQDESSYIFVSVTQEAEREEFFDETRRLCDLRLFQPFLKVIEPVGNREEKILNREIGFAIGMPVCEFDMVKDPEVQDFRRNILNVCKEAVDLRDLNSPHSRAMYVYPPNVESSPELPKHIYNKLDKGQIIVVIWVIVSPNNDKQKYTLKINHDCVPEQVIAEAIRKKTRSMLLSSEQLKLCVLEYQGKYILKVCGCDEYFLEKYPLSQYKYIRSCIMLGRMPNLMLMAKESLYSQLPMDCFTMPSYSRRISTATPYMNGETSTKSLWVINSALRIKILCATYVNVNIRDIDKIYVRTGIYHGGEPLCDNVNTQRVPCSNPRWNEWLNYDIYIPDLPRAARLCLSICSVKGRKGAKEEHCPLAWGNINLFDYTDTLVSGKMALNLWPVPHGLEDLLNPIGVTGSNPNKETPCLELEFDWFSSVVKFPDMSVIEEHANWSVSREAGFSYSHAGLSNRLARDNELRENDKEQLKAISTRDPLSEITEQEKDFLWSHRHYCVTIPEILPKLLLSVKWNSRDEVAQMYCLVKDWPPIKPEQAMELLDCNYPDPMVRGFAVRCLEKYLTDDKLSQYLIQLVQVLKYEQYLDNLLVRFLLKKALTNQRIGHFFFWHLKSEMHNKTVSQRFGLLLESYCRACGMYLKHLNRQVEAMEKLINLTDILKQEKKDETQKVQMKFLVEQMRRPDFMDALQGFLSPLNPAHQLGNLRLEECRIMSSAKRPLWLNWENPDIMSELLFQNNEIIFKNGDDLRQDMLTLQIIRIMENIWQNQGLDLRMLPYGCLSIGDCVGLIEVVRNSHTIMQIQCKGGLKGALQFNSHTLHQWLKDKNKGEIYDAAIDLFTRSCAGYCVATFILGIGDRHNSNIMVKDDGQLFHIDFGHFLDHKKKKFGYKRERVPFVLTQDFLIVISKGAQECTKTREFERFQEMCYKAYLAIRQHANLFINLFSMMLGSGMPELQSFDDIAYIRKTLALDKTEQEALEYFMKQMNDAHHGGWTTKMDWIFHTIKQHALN

With `CNC(=O)[C@H](C)Cn1cnc2ccc(-c3cnc(OC)c(NS(=O)(=O)c4ccc(F)cc4Cl)c3)cc2c1=O`, the CLint scaled in [1] is 642 mL/min/kg; in [8], below 44 mL/min/kg. The remaining at 1 h, 10 µM in series [2] worked out at 13.7%. Further, in series [3], the inhibition result was “Tde”. For the same compound, the values for the IC50 in [4] and in series [7] were 12.1 nM and 32.9 nM, respectively. Besides, the half-life (usually the time needed for the level to fall by half in the phase considered) is 0.966 h in series [5] and 1.22 h in [12]. Also, the Cmax (usually the highest concentration seen after dosing) in series [6] turned out to be 37 µM. Besides, the fraction unbound at 4 h in [9] is 0.014. The clearance (as a rule, the rate of elimination divided by the concentration) in series [10] was found to be 5.28 mL/min/kg. In series [11], the Vd – broadly, the apparent volume that relates the amount in the body to the concentration in plasma or blood – is 0.321 L/kg.

(Values after ChEMBL document CHEMBL4619796, “Discovery of 3-Quinazolin-4(3H)-on-3-yl-2,N-dimethylpropanamides as Orally Active and Selective PI3Kα Inhibitors” (ACS Med Chem Lett, 2020).)
